Experimental data: ChEMBL document CHEMBL1151419, “Antimicrobial effect of halocidin-derived peptide in a mouse model of Listeria infection” (Antimicrob Agents Chemother, 2007)
Active and inactive are the calls of the source. The rule behind the calls is not given here. Bridge positions count the residues as written; N and C are the ends. Peptide text beside a SMILES is read from it. I, II: the chains in the order shown.

Tests used:
Staphylococcus aureus [1] = assay: Antimicrobial activity against methicillin-resistant Staphylococcus aureus CCARM 3695 treated with sample containing 25 to 200 ug/ml drug incubated with PBS containing 50% normal human serum for 10 mins measured after 3 hrs by radial diffusion assay; type: functional, organism-based
Summary of the method: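 Normal human serum from three donors, heat-treated 30 min at 56°C. Peptide at 25–200 µg/ml in PBS with 50% serum, held 10 min at 37°C; 5 µl placed in 3-mm wells. Underlay: 1% agarose, 9 mM phosphate, 1 mM citrate, 0.3 mg/ml TSB, pH 7.4, with 4 x 10^6 CFU/ml mid-log MRSA. After 3 h at 37°C, overlaid (1% agarose, 6% TSB), incubated overnight. Clear zones in units (1 mm = 10 units); triplicate means.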

Staphylococcus aureus [2] = assay: Antimicrobial activity against methicillin-resistant Staphylococcus aureus CCARM 3695 treated with sample containing 25 to 200 ug/ml drug incubated with PBS for 10 mins measured after 3 hrs by radial diffusion assay; type: functional, organism-based
Summary of the method: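 Serum-free radial diffusion. Peptide in PBS alone (200 µg/ml control) held 10 min at 37°C; 5 µl placed in 3-mm wells. Underlay: pH 7.4 agarose, phosphate/citrate, 0.3 mg/ml TSB, mid-log MRSA 4 x 10^6 CFU/ml. After 3 h at 37°C, TSB-agarose overlay, incubated overnight. Clear-zone diameter read to 0.1 mm (1 mm = 10 units).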

[3] = Stability in human serum assessed as drug remaining at 1 mg/ml after 8 hrs; type: ADME, cell-free; conditions: read-out: Stability
Summary of the method: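 At 0, 2, 4 and 8 h, 200-µl aliquots were quenched with 20 µl of 1% TFA, held 10 min at 4°C, and centrifuged. Remaining peptide was quantified by HPLC peak area relative to the unincubated sample. Triplicate runs.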

Listeria monocytogenes [4] = assay: Antimicrobial activity against Listeria monocytogenes ATCC 19111 infected in BALB/c mouse assessed as survival of mouse at 4 mg/kg, iv administered immediately after bacterial challenge measured after 15 days; type: functional; conditions: ATCC 19111, 360 h
Summary of the method: (§1)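 L. monocytogenes grown 18 h at 37°C in brain heart infusion broth and frozen at –80°C; viability checked by plating. Mice infected via tail vein with 2 x 10^5 bacteria each. A single 4 mg/kg i.v. dose in 100 µl PBS was given immediately or 2 h after infection; PBS vehicle controls. Ten mice per group; survivors counted daily for 15 days.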

Listeria monocytogenes [5] = assay: Antimicrobial activity against Listeria monocytogenes ATCC 19111 infected in BALB/c mouse assessed as survival of mouse at 4 mg/kg, iv administered 2 hrs after bacterial challenge measured after 4 days; type: functional, organism-based; parameters: dose 4 mg/kg
Summary of the method: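 Mice (n = 10) were infected by tail vein with 2 x 10^5 L. monocytogenes, grown 18 h at 37°C in brain heart infusion broth. A single i.v. dose of 4 mg/kg in 100 µl PBS was given 2 h after infection; PBS-treated infected mice served as vehicle control. Surviving mice were counted daily for 15 days.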

Listeria monocytogenes [6] = assay: Antimicrobial activity against Listeria monocytogenes ATCC 19111 infected in BALB/c mouse assessed as survival of mouse at 4 mg/kg, iv administered 2 hrs after bacterial challenge measured after 15 days; type: functional; summary of the method: as §1
Listeria monocytogenes [7] = assay: Antimicrobial activity against Listeria monocytogenes ATCC 19111 infected in BALB/c mouse assessed as reduction in number of recovered CFU in spleen at 100 ug, iv measured after 3 days; type: functional, organism-based
Summary of the method: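 Mice were infected i.v. with L. monocytogenes and immediately given 100 µg peptide in 100 µl PBS i.v.; PBS alone served as control. On days 1 and 3, liver and spleen were homogenized in PBS/0.1% BSA, serially diluted, and plated on TSA with 5% sheep blood. Colonies were counted after 18 h at 37°C. Three independent experiments; mean ± SD.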

Liver = assay: Drug penetration in BALB/c mouse liver infected with CFSE-labeled Listeria monocytogenes ATCC 19111 at 200 ug, iv by laser scanning confocal microscopy; type: ADME, organism-based; conditions: in vivo
Summary of the method: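 Listeria was labeled with 5 µM CFSE for 20 min at 37°C in darkness and washed. Mice received 4 x 10^8 cells by tail vein, then immediately 200 µg peptide in 100 µl PBS i.v., or PBS only. Livers were taken 10 min later. Frozen 6-µm sections were stained with cross-reacting rabbit anti-18Hc antiserum (1:200) and Cy3 goat anti-rabbit IgG, then imaged by laser scanning confocal microscopy.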

[8] = Toxicity in human erythrocytes assessed as hemolysis at 25 ug/ml relative to Triton X-100; type: cell-based, Erythrocyte; conditions: read-out: Activity
Summary of the method: (§2)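 Peptide (20 µl) was mixed with 180 µl of a 2.5% (vol/vol) human RBC suspension in PBS and incubated 30 min at 37°C. PBS was added and samples centrifuged 3 min at 10,000 x g; supernatant A540 was read. Hemolysis was expressed relative to a peptide-free PBS blank and 1% Triton X-100 as 100%.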

[9] = Toxicity in human erythrocytes assessed as hemolysis at 100 ug/ml relative to Triton X-100; type: cell-based, Erythrocyte; conditions: read-out: Activity; summary of the method: as §2

For `CC(C)C[C@H](NC(=O)CNC(=O)[C@H](Cc1cnc[nH]1)NC(=O)[C@H](Cc1cnc[nH]1)NC(=O)[C@H](CC(C)C)NC(=O)[C@H](CC(C)C)NC(=O)[C@H](C)N)C(=O)N[C@@H](CC(N)=O)C(=O)N[C@@H](CSSC[C@H](NC(=O)[C@H](CC(N)=O)NC(=O)[C@H](CC(C)C)NC(=O)CNC(=O)[C@H](Cc1cnc[nH]1)NC(=O)[C@H](Cc1cnc[nH]1)NC(=O)[C@H](CC(C)C)NC(=O)[C@H](CC(C)C)NC(=O)[C@H](C)NC(=O)[C@H](CC(N)=O)NC(=O)[C@H](CC(C)C)NC(=O)[C@H](Cc1c[nH]c2ccccc12)NC(=O)[C@@H](N)CCCCN)C(=O)N[C@@H](C)C(=O)N[C@@H](CCCCN)C(=O)NCC(=O)N[C@H](C(=O)N[C@@H](CC(C)C)C(=O)N[C@@H](C)C(=O)O)C(C)C)C(=O)N[C@@H](C)C(=O)N[C@@H](CCCCN)C(=O)NCC(=O)N[C@H](C(=O)N[C@@H](CC(C)C)C(=O)N[C@@H](C)C(=O)O)C(C)C` (I: H-KWLNALLHHGLNCAKGVLA-OH / II: H-ALLHHGLNCAKGVLA-OH; disulfide I:13-II:9), the Activity (Staphylococcus aureus [1]) was “Active”, the Activity (Staphylococcus aureus [2]) was “Active” and the remaining at 8 h, 1 mg/ml [3] was 39%. For the same molecule, the survival at 4 mg/kg (Listeria monocytogenes [4]) was 90%, the Activity (Listeria monocytogenes [5]) was “Active” and the survival at 4 mg/kg (Listeria monocytogenes [6]) was 50%. For the same molecule, the Activity (Listeria monocytogenes [7]) was “Active”, the Activity (Liver) was “Active” and the hemolysis at 25 ug/ml [8] was 2.3%. The hemolysis at 100 ug/ml [9] was 8.5%.
